Assay results: ChEMBL document CHEMBL1124668, “Solid-phase synthesis of 16 potent (selective and nonselective) in vivo antagonists of oxytocin” (J Med Chem, 1989)
Starred links: 1 amine or outer side, 2 acyl side, 3 side chain; linkers in the order of their positions; H or OH if unused. Positions of bridges follow the written chain, without caps; N, C: chain ends. Non-standard residues stand in square brackets, D forms with d. Residues, ends and D or L forms follow the SMILES beside them. X1 = O=C(CC1(S[*:2])CCCCC1)[*:1]; Orn = NCCC[C@H](N)C(=O)O

Assays:
[1] = test system: Rattus norvegicus; assay: In vivo inhibition of estrogen induced changes in interuterine pressure in rats.; format: functional
Summary of the method: (§1)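 Rats pretreated with estrogen, under urethane anesthesia; antagonist given iv; read-out is change in integrated intrauterine pressure; agonist synthetic oxytocin. Effective dose (nmol/kg) is the dose that cuts the response to 2X units of agonist to the response to 1X unit, interpolated on a semilog scale from doses above and below it. pA2 is derived assuming a 67 mL/kg distribution volume.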

[2] = test system: Rattus norvegicus; assay: Antidiuretic activity in rats as intravenous dose required for reduction of 2x agonist response to equal 1x effect in estrogen pretreated rats; format: functional, Urine
[3] = test system: Rattus norvegicus; assay: (§2) Antivasopressor activity in vivo in phenoxybenzamine pre-treated rats.; format: functional
Summary of the method: (§3)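 Rats pretreated with phenoxybenzamine, under urethane anesthesia; antagonist given iv; agonist USP Posterior Pituitary Reference Standard; read-out is pressor response. Effective dose (nmol/kg) is the dose that cuts the response to 2X units of agonist to that of 1X unit, interpolated semilogarithmically from bracketing doses. pA2 assumes a 67 mL/kg distribution volume. SEM is given where there are ≥4 independent estimates.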

[4] = test system: Rattus norvegicus; assay: Antidiuretic activity in rats as intravenous dose required for reduction of 2x agonist response to equal 1x effect in estrogen pretreated rats; Weak partial agonist/antagonist; format: functional; settings: Urine
[5] = test system: Rattus norvegicus; assay: (§4) In vivo antidiuretic activity as intravenous antagonist dose in estrogen pretreated rats; Weak partial agonist/antagonist; format: functional, organism-based; settings: Urine
[6] = test system: Rattus norvegicus; assay: Antidiuretic activity in rats as intravenous dose required for reduction of 2x agonist response to equal 1x effect in hydrated rats under ethanol anesthesia; Weak partial agonist/antagonist
[7] = test system: Rattus norvegicus; assay: Antidiuretic activity in rats as intravenous dose required for reduction of 2x agonist response to equal 1x effect in estrogen pretreated rats; weak partial agonist/antagonist; format: functional, Urine
[8] = organism: Rattus norvegicus; assay: Antidiuretic activity in rat; format: functional, Urine
[9] = test system: Rattus norvegicus; assay: as §4; format: functional, Urine
[10] = test system: Rattus norvegicus; assay: In vivo antidiuretic activity as intravenous antagonist dose in estrogen pretreated rats; format: functional, Urine
[11] = organism: Rattus norvegicus; assay: Antioxytoxic activity in vitro in isolated uteri from estrogen pretreated rats suspended in Mg-free Dyke-Hastings solution.; settings: read-out: pA2 (converted)
[12] = test system: Rattus norvegicus; assay: Antiantidiuretic activity in vivo in hydrated rats under ethanol anaesthesia.; format: functional, organism-based; settings: Urine, read-out: pA2 (converted)
Summary of the method: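 Hydrated rats under ethanol anaesthesia; antagonist given iv against the USP Posterior Pituitary Reference Standard as agonist. Effective dose (nmol/kg) is the dose that cuts the response to 2x units of agonist to equal the response to 1x unit. It is estimated by interpolation on a semilog scale between doses above and below it. pA2 assumes a volume of distribution of 67 mL/kg. Where SEM is given, n ≥4 estimates.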

[13] = test system: Rattus norvegicus; assay: as §2; format: functional, organism-based; settings: read-out: pA2 (converted); summary of the method: as §3
[14] = organism: Rattus norvegicus; assay: Antioxytoxic activity in vitro in isolated uteri from estrogen pretreated rats suspended in Mg supplemented Dyke-Hastings solution.; format: functional; settings: read-out: pA2 (converted)
Summary of the method: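 Isolated rat uterus in bath medium with Mg2+; agonist USP Posterior Pituitary Reference Standard. pA2 is the −log of the effective molar antagonist concentration that reduces the response to a dose of agonist to the response to half that dose. It is interpolated semilogarithmically from concentrations above and below it. SEM is given where there are ≥4 independent estimates.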

[15] = test system: Rattus norvegicus; assay: Antioxytocic potencies (change in interuterine pressure) in vivo in estrogen pre-treated rats.; format: functional, organism-based; settings: read-out: pA2 (converted); summary of the method: as §1
[16] = organism: Rattus norvegicus; assay: Antidiuretic activity in rats; format: functional, Urine

Row | SMILES | ED [1] [nM/kg] | ED [2] [nM/kg] | ED [3] [nM/kg] | also measured
1 | CC[C@H](C)[C@@H]1NC(=O)[C@@H](Cc2ccccc2)NC(=O)CC2(CCCCC2)SSC[C@@H](C(=O)N2CCC[C@H]2C(=O)N[C@@H](CCCN=C(N)N)C(=O)NCC(N)=O)NC(=O)[C@H](CC(N)=O)NC(=O)[C@H](C(C)C)NC1=O | 2.5 | 45 | 17 | –
2 | CC[C@H](C)[C@@H]1NC(=O)[C@@H](Cc2ccc(OC)cc2)NC(=O)CC2(CCCCC2)SSC[C@@H](C(=O)N2CCC[C@H]2C(=O)N[C@@H](CCCN=C(N)N)C(=O)NCC(N)=O)NC(=O)[C@H](CC(N)=O)NC(=O)[C@H](C(C)C)NC1=O | 2.4 | 9.4 | 1.1 | –
3 | CCOc1ccc(C[C@H]2NC(=O)CC3(CCCCC3)SSC[C@@H](C(=O)N3CCC[C@H]3C(=O)N[C@@H](CCCNC(N)=O)C(=O)NCC(N)=O)NC(=O)[C@H](CC(N)=O)NC(=O)[C@H](C(C)C)NC(=O)[C@H](Cc3ccccc3)NC2=O)cc1 | 1.8 | 23 | 0.81 | –
4 | COc1ccc(C[C@H]2NC(=O)CC3(CCCCC3)SSC[C@@H](C(=O)N3CCC[C@H]3C(=O)N[C@@H](CCCN=C(N)N)C(=O)NCC(N)=O)NC(=O)[C@H](CC(N)=O)NC(=O)[C@H](CCC(N)=O)NC(=O)[C@H](Cc3ccccc3)NC2=O)cc1 | 1.3 | 7.3 | 0.36 | –
5 | COc1ccc(C[C@H]2NC(=O)CC3(CCCCC3)SSC[C@@H](C(=O)N3CCC[C@H]3C(=O)N[C@@H](CCCN=C(N)N)C(=O)NCC(N)=O)NC(=O)[C@H](CC(N)=O)NC(=O)[C@H](C(C)C)NC(=O)[C@H](Cc3ccccc3)NC2=O)cc1 | 1.9 | 1.2 | 0.23 | –
6 | COc1ccc(C[C@H]2NC(=O)CC3(CCCCC3)SSC[C@@H](C(=O)N3CC=C[C@H]3C(=O)N[C@@H](CCCN=C(N)N)C(=O)NCC(N)=O)NC(=O)[C@H](CC(N)=O)NC(=O)[C@H](C(C)C)NC(=O)[C@H](Cc3ccccc3)NC2=O)cc1 | 1.17 | 1.7 | 0.55 | –
7 | COc1ccc(C[C@@H]2NC(=O)CC3(CCCCC3)SSC[C@@H](C(=O)N3CCC[C@H]3C(=O)N[C@@H](CCCN=C(N)N)C(=O)NCC(N)=O)NC(=O)[C@H](CC(N)=O)NC(=O)[C@H](C(C)C)NC(=O)[C@H](Cc3ccccc3)NC2=O)cc1 | 8 | 3.1 | 0.29 | –
8 | CC[C@H](C)[C@H]1NC(=O)[C@@H](Cc2ccc(OC)cc2)NC(=O)CC2(CCCCC2)SSC[C@H](C(=O)N2CCC[C@H]2C(=O)N[C@@H](CCCN)C(=O)N[C@H](C)C(N)=O)NC(=O)[C@@H](CC(N)=O)NC(=O)[C@H]([C@H](C)O)NC1=O | – | – | – | ED [4]: Partial agonist
9 | CC[C@H](C)[C@H]1NC(=O)[C@@H](Cc2ccc(OC)cc2)NC(=O)CC2(CCCCC2)SSC[C@H](C(=O)N2CCC[C@H]2C(=O)N[C@@H](CCCN)C(=O)N[C@H](CCCN=C(N)N)C(N)=O)NC(=O)[C@@H](CC(N)=O)NC(=O)[C@H]([C@H](C)O)NC1=O | – | – | – | Activity [5]: Partial agonist
10 | CC[C@H](C)[C@@H]1NC(=O)[C@H](Cc2ccc(OC)cc2)NC(=O)CC2(CCCCC2)SSC[C@@H](C(=O)N2CCC[C@H]2C(=O)N[C@@H](CCCN)C(=O)NCC(N)=O)NC(=O)[C@H](CC(N)=O)NC(=O)[C@H](CCC(N)=O)NC1=O (Y(Me)IQNCP[Orn]G-NH2; linker N-5 via X1) | 4.2 | 0.01 | 0.8 | –
11 | CC[C@H](C)[C@@H]1NC(=O)[C@H](Cc2ccc(OC)cc2)NC(=O)CC2(CCCCC2)SSC[C@@H](C(=O)N2CCC[C@H]2C(=O)N[C@@H](CCCN)C(N)=O)NC(=O)[C@H](CC(N)=O)NC(=O)[C@H]([C@@H](C)O)NC1=O (Y(Me)ITNCP[Orn]-NH2; linker N-5 via X1) | 1.7 | – | 7.3 | ED [6]: ~100 nM/kg
12 | CC[C@H](C)[C@@H]1NC(=O)[C@H](Cc2ccc(OC)cc2)NC(=O)CC2(CCCCC2)SSC[C@@H](C(=O)N2CCC[C@H]2C(=O)N[C@@H](CCCN)C(=O)O)NC(=O)[C@H](CC(N)=O)NC(=O)[C@H]([C@@H](C)O)NC1=O (Y(Me)ITNCP[Orn]-OH; linker N-5 via X1) | 1.3 | – | 23 | ED [6]: ~300 nM/kg
13 | CC[C@H](C)[C@@H]1NC(=O)[C@H](Cc2ccc(OC)cc2)NC(=O)CC2(CCCCC2)SSC[C@@H](C(=O)N2CCC[C@H]2C(=O)N[C@@H](CCCN)C(=O)NCC(N)=O)NC(=O)[C@H](CC(N)=O)NC(=O)[C@H]([C@@H](C)O)NC1=O (Y(Me)ITNCP[Orn]G-NH2; linker N-5 via X1) | 2 | – | 9.9 | ED [7]: ~330 nM/kg; Activity [8]: 0.01 mg
14 | CC[C@H](C)[C@@H]1NC(=O)[C@H](Cc2ccc(OC)cc2)NC(=O)CC2(CCCCC2)SSC[C@@H](C(=O)N2CCC[C@H]2C(=O)N[C@@H](CCCN)C(=O)N[C@@H](CC(C)C)C(N)=O)NC(=O)[C@H](CC(N)=O)NC(=O)[C@H]([C@@H](C)O)NC1=O (Y(Me)ITNCP[Orn]L-NH2; linker N-5 via X1) | 1.8 | – | 27 | Activity [9]: 0.029 mg
15 | CC[C@H](C)[C@@H]1NC(=O)[C@H](Cc2ccc(OC)cc2)NC(=O)CC2(CCCCC2)SSC[C@@H](C(=O)N2CCC[C@H]2C(=O)N[C@@H](CCCN)C(=O)N[C@@H](Cc2ccc(O)cc2)C(N)=O)NC(=O)[C@H](CC(N)=O)NC(=O)[C@H]([C@@H](C)O)NC1=O (Y(Me)ITNCP[Orn]Y-NH2; linker N-5 via X1) | 1 | – | 6.6 | Activity [10]: 0.015 mg
16 | CCOc1ccc(C[C@H]2NC(=O)CC3(CCCCC3)SSC[C@@H](C(=O)N3CCC[C@H]3C(=O)N[C@@H](CCCCN)C(=O)NCC(N)=O)NC(=O)[C@H](CC(N)=O)NC(=O)[C@H](C(C)C)NC(=O)[C@H](Cc3ccccc3)NC2=O)cc1 ([dY](Et)FVNCPKG-NH2; linker N-5 via X1) [listing 1 of 2 here] | – | – | – | Kb [11]: 13.5 nM; Kb [12]: 19.1 nM; Kb [13]: 6.92 nM; Kb [14]: 10.5 nM; Kb [15]: 26.9 nM
17 | CCOc1ccc(C[C@H]2NC(=O)CC3(CCCCC3)SSC[C@@H](C(=O)N3CCC[C@H]3C(=O)N[C@@H](CCCCN)C(=O)NCC(N)=O)NC(=O)[C@H](CC(N)=O)NC(=O)[C@H](C(C)C)NC(=O)[C@H](Cc3ccccc3)NC2=O)cc1 ([dY](Et)FVNCPKG-NH2; linker N-5 via X1) [listing 2 of 2 here] | 1.9 | 1.5 | 0.48 | –
18 | CCOc1ccc(C[C@H]2NC(=O)CC3(CCCCC3)SSC[C@@H](C(=O)N3CCC[C@H]3C(=O)N[C@@H](CCCN=C(N)N)C(=O)NCC(N)=O)NC(=O)[C@H](CC(N)=O)NC(=O)[C@H](C(C)C)NC(=O)[C@H](Cc3ccccc3)NC2=O)cc1 ([dY](Et)FVNCPRG-NH2; linker N-5 via X1) | 2.6 | 1.1 | 0.45 | –
19 | CC[C@H](C)[C@@H]1NC(=O)C(Cc2ccc(OC)cc2)NC(=O)CC2(CCCCC2)SSC[C@@H](C(=O)N2CCC[C@H]2C(=O)N[C@@H](CCCN=C(N)N)C(=O)NCC(N)=O)NC(=O)[C@H](CC(N)=O)NC(=O)[C@H](CCC(N)=O)NC1=O (stereo in doubt) | 1.1 | – | 0.64 | Activity [16]: ~0.03 mg
20 | CC[C@H](C)[C@@H]1NC(=O)C(Cc2ccc(OC)cc2)NC(=O)CC(C)(C)SSC[C@@H](C(=O)N2CCC[C@H]2C(=O)N[C@@H](CCCN=C(N)N)C(=O)NCC(N)=O)NC(=O)[C@H](CC(N)=O)NC(=O)[C@H](C(C)C)NC1=O (stereo in doubt) | 1.9 | – | 0.23 | Activity [8]: 1.6 mg
21 | CC[C@H](C)[C@@H]1NC(=O)C(Cc2ccc(OC)cc2)NC(=O)CC(C)(C)SSC[C@@H](C(=O)N2CCC[C@H]2C(=O)N[C@@H](CCCN=C(N)N)C(=O)NCC(N)=O)NC(=O)[C@H](CC(N)=O)NC(=O)[C@H](CCC(N)=O)NC1=O (stereo in doubt) | 2.2 | – | 0.25 | Activity [8]: ~1.6 mg
22 | CC[C@H](C)[C@@H]1NC(=O)C(Cc2ccc(OC)cc2)NC(=O)CC2(CCCCC2)SSC[C@@H](C(=O)N2CCC[C@H]2C(=O)N[C@@H](CCCCN)C(=O)NCC(N)=O)NC(=O)[C@H](CC(N)=O)NC(=O)[C@H](CCC(N)=O)NC1=O (stereo in doubt) | 4.6 | – | 1.5 | Activity [8]: ~0.003 mg
